In ChEMBL document CHEMBL4334444, “Studies of Jatrogossone A as a Reactive Oxygen Species Inducer in Cancer Cellular Models” (J Nat Prod, 2019):
pIC50: −log10 of the molar value. Active and inactive are the calls of the source. The calls are words filed in the database; no cut-off is given here.

Tests used:
MCF7 [1] = test: Induction of mitochondrial membrane potential loss in human MCF7 cells at 4 uM after 24 to 48 hrs by TMRM staining based flow cytometric analysis; format: functional, cell-based
Method in brief: (§1)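 TMRM flow cytometry. KOPN-8 (4 × 10^4 or 5 × 10^5 per well) or MCF-7 (2 × 10^4 or 2 × 10^5 per well) were seeded 24 h, then treated 24–48 h. FCCP 10 μM was added 10 min before staining as positive control. Cells were stained with TMRM 100 nM for 0.5 h, then PBS-washed, resuspended in PBS with 1% FBS and analysed by flow cytometry; DAPI flagged compromised cells.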

KOPN-8 [2] = test: Induction of apoptosis in human KOPN8 cells assessed as increase in cleaved PARP 1 level at 1 to 10 uM after 3 hrs by Western blot analysis; format: functional, cell-based
Method in brief: (§2)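 Western blot of KOPN-8 and MCF-7 lysates made in RIPA-type buffer (Tris pH 7.5, Triton X-100, deoxycholate, SDS) with protease and phosphatase inhibitors. 30 μg protein per lane was run on 4–12% Bis-Tris SDS-PAGE and transferred to nitrocellulose. Blots were probed for cleaved caspase-7 and PARP-1 and detected with IR-dye secondaries. Menadione served as positive control: 10 μM in KOPN-8, 30 μM in MCF-7. Blots are representative of three independent experiments.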

SUP-B15 = test: Antiproliferative activity against human SUP-B15 cells assessed as reduction in cell viability at 0.1 to 250 uM by CellTiter-Glo assay; format: functional, cell-based
Method in brief: (§3)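 CellTiter-Glo luminescent viability readout. Cells kept at 37 °C under 5% CO2. HMEC primary cells grown in basal medium with growth kit; leukemia lines and murine BCR-ABL (WT, Bax/Bak DKO) cultured per earlier description. Positive controls: staurosporine 25 μM, gambogic acid 10 μM, a toxic quinoline. At least two biological replicates in technical triplicate; luminescence normalized to untreated controls; EC50 computed.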

KOPN-8 [3] = test: Induction of cell death in human KOPN8 cells at 4 to 10 uM after 24 hrs; format: functional, cell-based
Raji = test: Antiproliferative activity against human Raji cells assessed as reduction in cell viability at 0.1 to 250 uM by CellTiter-Glo assay; format: functional, cell-based; method in brief: as §3
MCF7 [4] = test: Upregulation of Trx expression in human MCF7 at 1 uM after 24 hrs by Western blot analysis; format: functional, cell-based
Method in brief: (§4)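 Western blot of KOPN-8 or MCF-7 lysates, 30 μg protein per lane on 4–12% Bis-Tris SDS-PAGE and transferred to nitrocellulose. Blots were probed with an oxidative stress defense antibody cocktail (catalase, SOD1, Trx, smooth muscle actin) and tubulin, and detected with IR-dye secondaries on a LI-COR Odyssey.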

B-ALL [5] = test: Antiproliferative activity against mouse B-ALL cells harboring Bax/Bak double knockout mutant assessed as reduction in cell viability at 0.1 to 250 uM by CellTiter-Glo assay; format: functional, cell-based; method in brief: as §3
KOPN-8 [6] = test: Upregulation of Trx expression in human KOPN8 at 10 uM after 3 to 6 hrs by Western blot analysis; format: functional, cell-based; method in brief: as §4
U2OS [7] = test: Antiproliferative activity against human U2OS cells assessed as reduction in cell viability at 0.1 to 250 uM by CellTiter-Glo assay; format: functional, cell-based; method in brief: as §3
MCF7 [8] = test: Upregulation of Trx level in human MCF7 at 1 uM after 3 to 6 hrs by Western blot analysis; format: functional, cell-based
Method in brief: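 MCF-7 cells were exposed to compound for 3 or 6 h. Lysates were made in Tris-HCl pH 7.5 RIPA-type buffer with protease/phosphatase inhibitors and quantified by BCA. 30 μg protein per lane was run on 4–12% Bis-Tris SDS-PAGE in MES and transferred to nitrocellulose. Blots were probed for thioredoxin with tubulin as reference, detected with IR-dye secondaries (1:15 000) and scanned on an infrared imager.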

KOPN-8 [9] = test: Induction of apoptosis in human KOPN8 cells assessed as early apoptotic cells at 10 uM after 24 hrs by Annexin V-FITC and propidium iodide staining based flow cytometry; format: functional, cell-based
Method in brief: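 KOPN-8 cells were plated at 1.00 × 10^6 per plate and held 12 h at 37 °C, then treated 24 h; positive control 2 μM staurosporine, vehicle DMSO. Cells were stained with Annexin V-FITC and PI and analysed by flow cytometry (FACSCalibur). Profiles are representative of three independent biological replicates.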

MCF7 [10] = test: Induction of apoptosis in human MCF7 cells assessed as increase in cleaved PARP 1 level at 1 to 100 uM after 24 hrs by Western blot analysis; format: functional, cell-based; method in brief: as §2
KOPN-8 [11] = test: Cell cycle arrest in human KOPN8 cells assessed as decrease in accumulation at S phase at 10 uM incubated for 24 hrs by propidium iodide staining based flow cytometric analysis relative to control; format: functional; conditions: KOPN-8, 24 h
Method in brief: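 KOPN-8 plated at 1.00 × 10^6 cells/plate, held 12 h at 37 °C, treated 24 h at 10 μM; DMSO vehicle and 2 μM staurosporine as controls. Cells fixed in cold methanol, RNase-treated, stained with PI (50 μg/mL); cell-cycle distribution by flow cytometry.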

KOPN-8 [12] = test: Induction of mitochondrial membrane potential loss in human KOPN8 cells at 1 to 3 uM after 24 to 48 hrs by TMRM staining based flow cytometric analysis; format: functional, cell-based; method in brief: as §1
[13] = Stability in DMSO assessed as micheal adduct formation by measuring intact compound incubated for 16 hrs in presence of NAC by LC-MS analysis; format: physicochemical
B-ALL [14] = test: Cytotoxicity against BCR-ABL p185-positive mouse B-ALL cells overexpressing human BFL-1 assessed as inhibition of cell viability after 24 hrs by AnnexinV-FITC/propidium iodide staining based flow cytometric analysis; format: functional
[15] = Stability in DMSO assessed as micheal adduct formation by measuring intact compound incubated for 16 hrs in presence of NAC by NMR analysis; format: physicochemical
KOPN-8 [16] = test: Induction of mitochondrial membrane potential loss in human KOPN8 cells at 10 uM after 24 to 48 hrs by TMRM staining based flow cytometric analysis; format: functional, cell-based; method in brief: as §1
B-ALL [17] = test: Cytotoxicity against BCR-ABL p185-positive human B-ALL cells harboring MCL-1 triple knock out mutant assessed as inhibition of cell viability after 24 hrs by AnnexinV-FITC/propidium iodide staining based flow cytometric analysis; format: functional
[18] = Half life in human plasma; format: ADME, cell-free
KOPN-8 [19] = test: Antiproliferative activity against human KOPN8 cells assessed as reduction in cell viability at 1 to 10 uM by CellTiter-Glo assay; format: functional, cell-based; method in brief: as §3
U2OS [20] = test: Ratio of concentration required for induction of apoptosis in human U2OS cells to concentration required for induction of mito-phagy in human U2OS cells transfected with mKeima-Red-Mito-7; format: functional
[21] = Stability in CH3CN assessed as micheal adduct formation by measuring intact compound incubated for 16 hrs in presence of NAC by NMR analysis; format: physicochemical
B-ALL [22] = test: Cytotoxicity against BCR-ABL p185-positive mouse B-ALL cells transfected with empty vector assessed as inhibition of cell viability after 24 hrs by AnnexinV-FITC/propidium iodide staining based flow cytometric analysis; format: functional
[23] = Stability in CH3CN assessed as micheal adduct formation by measuring intact compound incubated for 16 hrs in presence of glutathione by LC-MS analysis; format: physicochemical
B-ALL [24] = test: Antiproliferative activity against mouse B-ALL cells expressing wild type BCR-ABL assessed as reduction in cell viability at 1 to 10 uM by CellTiter-Glo assay; format: functional, cell-based; method in brief: as §3

With CC1=C2CC(C)(C)/C=C/C(=O)/C(C)=C\C3=C[C@H](C)C[C@]3(O2)C1=O [JATROPHONE] as the compound, how does the Activity (MCF7 [1]) read?
The Activity was “inactive”.

And the Activity (KOPN-8 [2])?
Its Activity is “Active”.

What about the inhibition (SUP-B15) of the same compound?
Its inhibition is “Active”.

What about the Activity (KOPN-8 [3]) of the same compound?
Its Activity is “Active”.

And the inhibition (Raji)?
The inhibition was “Active”.

What about the Activity (MCF7 [4]) of the same compound?
Its Activity is “inactive”.

And the inhibition (B-ALL [5])?
The inhibition was “Active”.

And the Activity (KOPN-8 [6])?
Its Activity is “inactive”.

What about the inhibition (U2OS [7]) of the same compound?
The inhibition was “Active”.

And the Activity (MCF7 [8])?
Its Activity is “Active”.

With CC(=O)O[C@H]1/C2=C/[C@@H](C)C(=O)C[C@H]3[C@@H](/C=C(\C)C(=O)[C@H]2C[C@H]1C)C3(C)C as the compound, how does the Activity (KOPN-8 [9]) read?
Its Activity is “inactive”.

And the Activity (MCF7 [10])?
The Activity was “Active”.

What about the inhibition at 10 µM (KOPN-8 [11]) of the same compound?
Its inhibition at 10 µM is 5%.

What about the Activity (KOPN-8 [12]) of the same compound?
The Activity was “Active”.

And the Stability [13]?
The Stability was “Stable”.

What about the pIC50 (B-ALL [14]) of the same compound?
The pIC50 was 5.37.

And the Stability [15]?
Its Stability is “Stable”.

And the Activity (KOPN-8 [16])?
The Activity was “inactive”.

And the pIC50 (B-ALL [17])?
The pIC50 was 4.71.

And the half-life [18]?
Its half-life is 19.5 h.

And the inhibition (KOPN-8 [19])?
Its inhibition is “Active”.

What about the Ratio (U2OS [20]) of the same compound?
The Ratio was 5.

What about the Stability [21] of the same compound?
The Stability was “Stable”.

What about the pIC50 (B-ALL [22]) of the same compound?
The pIC50 was 5.34.

And the Stability [23]?
Its Stability is “Stable”.

What about the inhibition (B-ALL [24]) of the same compound?
The inhibition was “Active”.
